Source: ChEMBL document CHEMBL1158041, “Diterpenoids, norditerpenoids, and secosteroids from the Formosan soft coral Cespitularia hypotentaculata” (2006)
≈ marks a conversion by molar mass, not a printed value.

Experiments:
HT-29 = experiment: Cytotoxicity against human HT-29; assay type: functional
Summary of the method: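 HT-29 human colon cells obtained from the American Type Culture Collection; cytotoxicity reported as ED50 in µg/mL.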

P388 = experiment: Cytotoxicity against mouse P388; assay type: functional
Summary of the method: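 Murine P-388 leukemia cells were a gift from an academic laboratory; cytotoxicity reported as ED50 in µg/mL.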

[1] = read-out: ED50 (the source's name)

| SMILES | Activity (HT-29) | Activity (P388) | EC50 (P388; [1]) [µg/mL] | EC50 (HT-29; [1]) [µg/mL] |
| --- | --- | --- | --- | --- |
| C=C1CC[C@@H]2CCC3=C(C(=O)[C@@H](/C(C)=C/[C@@H](OC(C)=O)C1)[C@H]3O)C2(C)C | Not toxic | Not toxic | – | – |
| CC(C)[C@@H](C)[C@@]1(C)C[C@@H]1[C@@H](C)[C@H]1CC[C@@H]([C@@H]2C[C@H]3O[C@]34C[C@@H](O)CC[C@]4(C)C2=O)[C@]1(C)CCO | Not toxic | Not toxic | – | – |
| C=C1CC[C@@H]2O[C@@]2(C)CC[C@@H]2/C(=C/C=C/C(C)C)C(=O)OC[C@@H]12 | Not toxic | Not toxic | – | – |
| C=C1CC[C@@H]2CCC3=C([C@@H](C/C(C)=C/[C@@H](O)C1)OC3=O)C2(C)C [CESPITULARIN O] | Not toxic | – | 3.4 (≈ 10.7 µM) | – |
| C=C1CC[C@@H]2CCC3=C(C(=O)[C@H](C3=O)/C(C)=C/[C@@H](O)C1)C2(C)C | Not toxic | Not toxic | – | – |
| C=C1CC[C@@H]2CC[C@@H](O)[C@@](O)(C(=O)C/C(C)=C/[C@@H](O)C1)C2(C)C | Not toxic | Not toxic | – | – |
| CC(C)CCC[C@@H](C)[C@H]1CC[C@@H]([C@@H]2C[C@H]3O[C@]34C[C@@H](O)CC[C@]4(C)C2=O)[C@]1(C)CCO | – | Not toxic | – | 1 (≈ 2.3 µM) |
| C=C1CC[C@@H]2CCC3=C(C(=O)[C@H](C3=O)/C(C)=C/[C@@H](OC(C)=O)C1)C2(C)C | Not toxic | Not toxic | – | – |
| C=C1CC[C@@H]2CCC3=C(C(=O)[C@H]([C@H]3O)[C@@]3(C)O[C@@H]3[C@@H](O)C1)C2(C)C | Not toxic | Not toxic | – | – |
| C=C1CC[C@@H]2CC[C@H](O)[C@@](O)(C(=O)C/C(C)=C/[C@@H](O)C1)C2(C)C | Not toxic | Not toxic | – | – |
| C=C1CC[C@@H]2CC[C@H](OC(=O)C/C(C)=C/[C@@H](O)C1)C(=O)C2(C)C | Not toxic | Not toxic | – | – |
| C=C1CC[C@@H]2CCC3=C(C2(C)C)[C@@](OC)(C/C(C)=C/[C@@H](O)C1)OC3=O | Not toxic | Not toxic | – | – |
